Data published in ChEMBL document CHEMBL1123885, “Analogues of 3-ethyl-3-(4-pyridyl)piperidine-2,6-dione as selective inhibitors of aromatase: derivatives with variable 1-alkyl and 3-alkyl substituents” (J Med Chem, 1987).

What was measured:
[1] = Partition coefficient (logP); assay type: physicochemical; details: octanol/water
[2] = target: T1, Cholesterol side-chain cleavage enzyme, mitochondrial (Bos taurus, UniProt P00189); test: Inhibition of bovine desmolase, cytochrome P450 11A1; NI = No Inhibition at maximum concentration tested
T1 sequence (P00189 whole entry): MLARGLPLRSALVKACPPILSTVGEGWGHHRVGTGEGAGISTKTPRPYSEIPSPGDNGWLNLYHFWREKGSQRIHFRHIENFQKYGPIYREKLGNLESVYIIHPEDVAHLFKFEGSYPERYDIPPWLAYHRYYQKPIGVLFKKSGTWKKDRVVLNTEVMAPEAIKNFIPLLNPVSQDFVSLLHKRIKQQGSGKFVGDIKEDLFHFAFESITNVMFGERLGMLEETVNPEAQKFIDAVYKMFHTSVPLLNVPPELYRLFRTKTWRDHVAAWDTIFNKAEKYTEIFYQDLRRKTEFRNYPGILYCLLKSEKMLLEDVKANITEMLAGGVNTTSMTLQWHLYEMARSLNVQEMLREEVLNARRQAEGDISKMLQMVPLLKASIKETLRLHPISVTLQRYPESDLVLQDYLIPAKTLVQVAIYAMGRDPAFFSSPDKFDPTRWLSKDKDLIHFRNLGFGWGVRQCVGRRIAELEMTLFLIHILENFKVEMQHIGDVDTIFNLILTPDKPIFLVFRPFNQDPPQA
Outline: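 Bovine adrenal cortex mitochondrial fraction as side-chain cleavage enzyme. […] Released [14C]isocaproic acid passes through alumina, which retains the steroid; eluate radioactivity is counted. Compound tested at 5, 10, 20 and 50 μg/mL. IC50 is the concentration that halves control activity, extrapolated when above the top concentration. "None" means no inhibition at the maximum tested.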

[3] = target: T2, Aromatase (Homo sapiens, UniProt P11511)
T2 sequence (P11511 whole entry): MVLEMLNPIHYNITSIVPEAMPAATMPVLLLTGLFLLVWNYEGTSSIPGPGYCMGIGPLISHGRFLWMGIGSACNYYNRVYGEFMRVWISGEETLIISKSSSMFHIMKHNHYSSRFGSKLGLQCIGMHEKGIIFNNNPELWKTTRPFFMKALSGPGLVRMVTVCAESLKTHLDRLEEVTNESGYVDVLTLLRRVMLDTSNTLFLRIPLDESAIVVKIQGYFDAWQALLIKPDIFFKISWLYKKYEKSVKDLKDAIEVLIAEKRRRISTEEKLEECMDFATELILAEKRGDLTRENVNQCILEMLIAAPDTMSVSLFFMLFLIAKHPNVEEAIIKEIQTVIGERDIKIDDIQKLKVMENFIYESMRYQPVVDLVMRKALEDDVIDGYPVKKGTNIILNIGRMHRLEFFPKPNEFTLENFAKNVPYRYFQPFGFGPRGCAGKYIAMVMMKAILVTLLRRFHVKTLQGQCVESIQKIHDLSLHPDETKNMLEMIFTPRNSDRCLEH

## CCCC1(c2ccncc2)CCC(=O)NC1=O (stereo not given)
[1]
  logP: 1.13
[2]
  IC50: No inhibition

## CCCCCC1(c2ccncc2)CCC(=O)NC1=O (stereo not given)
[3]
  IC50: 2.5 µM
[1]
  logP: 2.26
[2]
  IC50: No inhibition

## CCCCCCN1C(=O)CCC(CC)(c2ccncc2)C1=O (stereo not given)
[2]
  IC50: No inhibition

## CC1(c2ccncc2)CCC(=O)NC1=O (stereo not given)
[2]
  IC50: No inhibition

## CCCN1C(=O)CCC(CC)(c2ccncc2)C1=O (stereo not given)
[1]
  logP: 2.18
[2]
  IC50: No inhibition

## CCCCCCC1(c2ccncc2)CCC(=O)NC1=O (stereo not given)
[3]
  IC50: 3.6 µM
[1]
  logP: 2.94
[2]
  IC50: No inhibition

## CCCCN1C(=O)CCC(CC)(c2ccncc2)C1=O (stereo not given)
[1]
  logP: 2.76
[2]
  IC50: No inhibition

## CCN1C(=O)CCC(CC)(c2ccncc2)C1=O (stereo not given)
[1]
  logP: 1.64
[2]
  IC50: No inhibition

## CCC1(c2ccncc2)CCC(=O)N(C)C1=O (stereo not given)
[2]
  IC50: No inhibition

## CCCCC1(c2ccncc2)CCC(=O)NC1=O (stereo not given)
[2]
  IC50: No inhibition

## CCCCCCCC1(c2ccncc2)CCC(=O)NC1=O (stereo not given)
[3]
  IC50: 3.2 µM

## CCC1(c2ccncc2)CCC(=O)NC1=O (stereo not given) [ROGLETIMIDE]
[1]
  logP: 0.58
